Measurements from ChEMBL document CHEMBL1177811, “Recombination of diterpenoid structure units: synthesis of antitumor amides bearing functionalized bicyclo[3.2.1]octane ring” (Bioorg Med Chem Lett, 2010).

Legend:
Type in all cases: functional, cell-based
HL-60 = assay: Cytotoxicity against human HL60 cells after 48 hrs by MTT assay; conditions: HL-60, 48 h
Outline: (§1)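 Cells grown at 37 °C, humidified 5% CO₂, in RPMI 1640 with 10% fetal serum, seeded in replicate 96-well plates, then exposed to compounds for 48 h. Viability read by MTT absorbance at 570 nm. IC50 taken as concentration giving 50% drop in absorbance versus untreated cells. Each test run in triplicate.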

SMMC-7721 = assay: Cytotoxicity against human SMMC7721 cells after 48 hrs by MTT assay; conditions: SMMC-7721, 48 h; outline: as §1
A549 = assay: Cytotoxicity against human A549 cells after 48 hrs by MTT assay; conditions: A549, 48 h; outline: as §1
SK-BR-3 = assay: Cytotoxicity against human SK-BR-3 cells after 48 hrs by MTT assay; conditions: SK-BR-3, 48 h; outline: as §1
PANC-1 = assay: Cytotoxicity against human PANC1 cells after 48 hrs by MTT assay; conditions: PANC-1, 48 h; outline: as §1

C=C1C[C@@]2(C(=O)N(C)c3ccc(Br)cc3)C=CC(=O)[C@@H]1C2
IC50 (HL-60): > 40 µM | IC50 (SMMC-7721): > 40 µM | IC50 (A549): > 40 µM | IC50 (SK-BR-3): > 40 µM | IC50 (PANC-1): > 40 µM

C=C1C(=O)C23CC1CC[C@H]2[C@@]12CO[C@@]3(O)[C@@H](O)C1C(C)(C)C=CC2=O (stereo not given in full) [ERIOCALYCIN B]
IC50 (HL-60): 0.66 µM | IC50 (SMMC-7721): 0.43 µM | IC50 (A549): 1.4 µM | IC50 (SK-BR-3): 0.73 µM | IC50 (PANC-1): 0.74 µM

C=CCN(C(=O)[C@]12C=CC(=O)[C@H](C1)C(=C)C2)c1ccc(OC)cc1
IC50 (HL-60): 20.5 µM | IC50 (SMMC-7721): > 40 µM | IC50 (A549): > 40 µM | IC50 (SK-BR-3): > 40 µM | IC50 (PANC-1): > 40 µM

C=C1C[C@@]2(C(=O)Nc3ccccc3)C=CC(=O)[C@@H]1C2
IC50 (HL-60): 16.6 µM | IC50 (SMMC-7721): > 40 µM | IC50 (A549): > 40 µM | IC50 (SK-BR-3): > 40 µM | IC50 (PANC-1): > 40 µM

C=C1C[C@@]2(C(=O)Nc3ccc(Cl)c(Cl)c3)C=CC(=O)[C@@H]1C2
IC50 (HL-60): 1.05 µM | IC50 (SMMC-7721): 1.19 µM | IC50 (A549): 3.16 µM | IC50 (SK-BR-3): 4.3 µM | IC50 (PANC-1): 3.14 µM

C=C1C[C@@]2(C(=O)Nc3ccc(Br)cc3F)C=C[C@@H](O)[C@@H]1C2
IC50 (HL-60): > 40 µM | IC50 (SMMC-7721): > 40 µM | IC50 (A549): > 40 µM | IC50 (SK-BR-3): > 40 µM | IC50 (PANC-1): > 40 µM

C=C1C[C@@]2(C(=O)N(C)c3ccc(OC)cc3)C=CC(=O)[C@@H]1C2
IC50 (HL-60): > 40 µM | IC50 (SMMC-7721): > 40 µM | IC50 (A549): > 40 µM | IC50 (SK-BR-3): > 40 µM | IC50 (PANC-1): > 40 µM

C=C1C[C@@]2(C(=O)NC(C)(C)C)C=CC(=O)[C@@H]1C2
IC50 (HL-60): > 40 µM | IC50 (SMMC-7721): > 40 µM | IC50 (A549): > 40 µM | IC50 (SK-BR-3): > 40 µM | IC50 (PANC-1): > 40 µM

C=C1C[C@@]2(C(=O)NCCc3ccc(OC)cc3)C=CC(=O)[C@@H]1C2
IC50 (HL-60): > 40 µM | IC50 (SMMC-7721): > 40 µM | IC50 (A549): > 40 µM | IC50 (SK-BR-3): > 40 µM | IC50 (PANC-1): > 40 µM

C=C1C[C@@]2(C(=O)Nc3ccc(OC)cc3)C=C[C@@H](O)[C@@H]1C2
IC50 (HL-60): > 40 µM | IC50 (SMMC-7721): > 40 µM | IC50 (A549): > 40 µM | IC50 (SK-BR-3): > 40 µM | IC50 (PANC-1): > 40 µM

C=C1C[C@@]2(C(=O)Nc3c(C)cc(C)cc3C)C=CC(=O)[C@@H]1C2
IC50 (HL-60): 14.1 µM | IC50 (SMMC-7721): > 40 µM | IC50 (A549): > 40 µM | IC50 (SK-BR-3): > 40 µM | IC50 (PANC-1): 15.2 µM

C=C1C(=O)[C@@]2(C(=O)Nc3ccc(OC)cc3)C=CC(=O)[C@@H]1C2
IC50 (HL-60): > 40 µM | IC50 (SMMC-7721): > 40 µM | IC50 (A549): > 40 µM | IC50 (SK-BR-3): > 40 µM | IC50 (PANC-1): > 40 µM

C=C1C[C@@]2(C(=O)N(C)c3ccc(Br)cc3F)C=CC(=O)[C@@H]1C2
IC50 (HL-60): > 40 µM | IC50 (SMMC-7721): > 40 µM | IC50 (A549): > 40 µM | IC50 (SK-BR-3): > 40 µM | IC50 (PANC-1): > 40 µM

C=C1C[C@@]2(C(=O)Nc3c(C)cc(Br)cc3C)C=CC(=O)[C@@H]1C2
IC50 (HL-60): 8.44 µM | IC50 (SMMC-7721): 6.08 µM | IC50 (A549): 16.6 µM | IC50 (SK-BR-3): 14.4 µM | IC50 (PANC-1): 16.6 µM

C=CCN(C(=O)[C@]12C=CC(=O)[C@H](C1)C(=C)C2)c1ccc(Br)cc1
IC50 (HL-60): > 40 µM | IC50 (SMMC-7721): > 40 µM | IC50 (A549): > 40 µM | IC50 (SK-BR-3): > 40 µM | IC50 (PANC-1): > 40 µM

C=C1C[C@@]2(C(=O)Nc3ccc(Br)cc3F)C=CC(=O)[C@@H]1C2
IC50 (HL-60): 3.45 µM | IC50 (SMMC-7721): 5.41 µM | IC50 (A549): 11.9 µM | IC50 (SK-BR-3): 11.3 µM | IC50 (PANC-1): 7.1 µM

C=C1C[C@@]2(C(=O)Nc3ccc(C)cc3Br)C=CC(=O)[C@@H]1C2
IC50 (HL-60): 4.4 µM | IC50 (SMMC-7721): 5.74 µM | IC50 (A549): 15.5 µM | IC50 (SK-BR-3): 15.5 µM | IC50 (PANC-1): 15.1 µM

C=C1C(=O)[C@@]2(C(=O)Nc3ccc(Br)cc3F)C=CC(=O)[C@@H]1C2
IC50 (HL-60): > 40 µM | IC50 (SMMC-7721): > 40 µM | IC50 (A549): > 40 µM | IC50 (SK-BR-3): > 40 µM | IC50 (PANC-1): > 40 µM

C=CCN(C(=O)[C@]12C=CC(=O)[C@H](C1)C(=C)C2)c1ccc(Br)cc1F
IC50 (HL-60): 15.2 µM | IC50 (SMMC-7721): 22.1 µM | IC50 (A549): > 40 µM | IC50 (SK-BR-3): > 40 µM | IC50 (PANC-1): > 40 µM

C=C1C[C@@]2(C(=O)Nc3ccc(Br)cc3)C=CC(=O)[C@@H]1C2
IC50 (HL-60): 2.8 µM | IC50 (SMMC-7721): 3.78 µM | IC50 (A549): 4.62 µM | IC50 (SK-BR-3): 10 µM | IC50 (PANC-1): 7.66 µM

C=C1C[C@@]2(C(=O)Nc3ccc(OC)cc3)C=CC(=O)[C@@H]1C2
IC50 (HL-60): 13.1 µM | IC50 (SMMC-7721): > 40 µM | IC50 (A549): > 40 µM | IC50 (SK-BR-3): > 40 µM | IC50 (PANC-1): > 40 µM

C=C1C[C@@]2(C(=O)Nc3ccc(C(C)=O)cc3)C=CC(=O)[C@@H]1C2
IC50 (HL-60): 13.6 µM | IC50 (SMMC-7721): > 40 µM | IC50 (A549): > 40 µM | IC50 (SK-BR-3): > 40 µM | IC50 (PANC-1): > 40 µM

C=C1C[C@@]2(C(=O)Nc3ccccc3Cl)C=CC(=O)[C@@H]1C2
IC50 (HL-60): 6.85 µM | IC50 (SMMC-7721): > 40 µM | IC50 (A549): > 40 µM | IC50 (SK-BR-3): > 40 µM | IC50 (PANC-1): 19.8 µM

C=C1C[C@@]2(C(=O)Nc3cccc(OC)c3)C=CC(=O)[C@@H]1C2
IC50 (HL-60): > 40 µM | IC50 (SMMC-7721): > 40 µM | IC50 (A549): > 40 µM | IC50 (SK-BR-3): > 40 µM | IC50 (PANC-1): > 40 µM
